From ChEMBL document CHEMBL1143166, “Derivatives of 4-amino-6-hydroxy-2-mercaptopyrimidine as novel, potent, and selective A3 adenosine receptor antagonists” (J Med Chem, 2008) come the findings set out here.

Test [1] has as its target T1, Adenosine receptor A2a (Homo sapiens, UniProt P29274). As to the kind of experiment: Displacement of [3H]NECA from human adenosine A2A receptor expressed in CHO cells at 10 uM. Type of test: cell-based. The method in brief:
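Membranes (80 µg) from hA2A-expressing CHO cells incubated 90 min at 25 °C in 50 mM Tris-HCl, 2 mM MgCl2, 2 U/mL ADA, pH 7.4, with 30 nM [3H]NECA and compound at 10 µM. Nonspecific binding defined with 100 µM NECA.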
(Displacement assays read how much labelled ligand stays bound in the presence of the test substance.)

In test [2] the target is T2, Adenosine receptor A3 (Homo sapiens) (UniProt P0DMS8).
T2 sequence (whole entry): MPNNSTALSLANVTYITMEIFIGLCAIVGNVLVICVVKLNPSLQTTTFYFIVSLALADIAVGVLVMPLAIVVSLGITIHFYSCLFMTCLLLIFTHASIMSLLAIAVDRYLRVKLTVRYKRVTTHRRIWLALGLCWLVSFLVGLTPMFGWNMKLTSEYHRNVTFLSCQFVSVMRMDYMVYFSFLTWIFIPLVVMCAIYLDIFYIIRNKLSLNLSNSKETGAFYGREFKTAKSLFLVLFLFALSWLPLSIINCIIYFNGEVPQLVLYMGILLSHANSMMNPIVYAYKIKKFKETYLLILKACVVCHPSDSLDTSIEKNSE
As to the kind of experiment: Displacement of [125I]AB-MECA from human adenosine A3 receptor expressed in CHO cells at 1 uM. Type of test: cell-based.

The target in test [3] is T3, Adenosine receptor A1 (Homo sapiens) (UniProt P30542).
T3 sequence (whole entry): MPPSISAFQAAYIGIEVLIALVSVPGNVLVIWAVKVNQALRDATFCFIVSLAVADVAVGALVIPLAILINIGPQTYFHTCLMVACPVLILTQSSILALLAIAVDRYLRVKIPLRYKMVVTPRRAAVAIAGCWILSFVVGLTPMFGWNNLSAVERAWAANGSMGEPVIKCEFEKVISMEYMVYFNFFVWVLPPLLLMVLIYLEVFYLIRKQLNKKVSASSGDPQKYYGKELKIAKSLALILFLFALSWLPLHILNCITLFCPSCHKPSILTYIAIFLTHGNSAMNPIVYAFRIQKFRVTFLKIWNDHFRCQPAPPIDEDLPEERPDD
The experiment in a line: Displacement of […] from human adenosine A1 receptor expressed in CHO cells at 10 uM. Type of test: cell-based. The method in brief:
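Membranes (50 µg protein) from CHO cells stably expressing hA1 incubated 180 min at 25 °C in 50 mM Tris-HCl, 2 mM MgCl2, 2 U/mL ADA, pH 7.4, with 3 nM [3H]DPCPX and compound at 10 µM. Nonspecific binding defined with 50 µM R-PIA.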

For test [4], the target named is T1, Adenosine receptor A2a. The experiment in a line: Displacement of [3H]NECA from human adenosine A2A receptor expressed in CHO cells. Type of test: cell-based.
A further test addresses T4, Adenosine receptor A1 (Homo sapiens, UniProt P30542).
T4 sequence (P30542 whole entry): T3 sequence (whole entry)
The experiment in a line: Displacement of […] from human adenosine A1 receptor expressed in CHO cells. Type of test: cell-based.

Test [5] deals with T5, Adenosine receptor A2b (Homo sapiens) (UniProt P29275).
T5 sequence (whole entry): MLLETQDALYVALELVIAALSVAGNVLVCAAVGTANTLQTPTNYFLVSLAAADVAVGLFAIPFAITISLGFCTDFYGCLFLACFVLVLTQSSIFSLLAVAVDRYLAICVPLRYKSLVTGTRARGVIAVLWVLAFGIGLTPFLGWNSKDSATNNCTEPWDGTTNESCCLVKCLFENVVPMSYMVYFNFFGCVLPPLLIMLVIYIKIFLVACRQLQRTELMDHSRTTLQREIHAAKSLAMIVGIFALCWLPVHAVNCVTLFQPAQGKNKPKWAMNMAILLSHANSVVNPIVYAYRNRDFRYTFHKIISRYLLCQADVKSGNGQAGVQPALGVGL
As to the kind of experiment: Antagonist activity at human adenosine A2B receptor expressed in CHO cells assessed as inhibition of NECA-mediated cAMP accumulation at 10 uM. Type of test: functional, cell-based. The method in brief: (§1)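 hA2B-transfected CHO cells grown 48 h after plating, then preincubated 15 min at 37 °C in DMEM with Ro20-1724 (20 µM) and ADA (1 U/mL). Compound (1 nM–10 µM; single-point 10 µM) given 15 min at 37 °C, then 100 nM NECA. Stopped with 0.4 N HCl, neutralized with KOH. cAMP by competitive binding to bovine adrenal binding protein with [3H]cAMP. Mean ± SEM, four experiments in triplicate.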

A further test addresses T6, Adenosine receptor A2b (Homo sapiens, UniProt P29275).
T6 sequence (P29275 whole entry): T5 sequence (whole entry)
As to the kind of experiment: Antagonist activity at human adenosine A2B receptor expressed in CHO cells assessed as inhibition of NECA-mediated cAMP accumulation. Type of test: functional, cell-based. The method in brief:
as §1

A value given as a limit tells only on which side of the number the result lay.

T1 sequence (P29274 whole entry): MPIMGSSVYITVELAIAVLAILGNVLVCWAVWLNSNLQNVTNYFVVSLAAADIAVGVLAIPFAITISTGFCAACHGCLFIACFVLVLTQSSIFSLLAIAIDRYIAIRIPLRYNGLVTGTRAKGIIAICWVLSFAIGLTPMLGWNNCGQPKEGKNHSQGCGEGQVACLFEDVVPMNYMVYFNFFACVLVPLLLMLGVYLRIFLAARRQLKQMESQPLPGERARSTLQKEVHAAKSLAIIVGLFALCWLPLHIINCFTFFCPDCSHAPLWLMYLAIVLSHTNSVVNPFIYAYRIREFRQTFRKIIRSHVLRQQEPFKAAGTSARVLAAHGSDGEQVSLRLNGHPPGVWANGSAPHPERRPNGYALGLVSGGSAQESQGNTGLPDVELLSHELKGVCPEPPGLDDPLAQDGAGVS

The inhibition is how much of the control response was suppressed. `CCC(=O)Nc1cc(OC)nc(SC)n1`: the inhibition on Adenosine receptor A2a [1] turned out to be 21%; in test [2] it was 51%; in test [3], 2%.
What is called Ki is the equilibrium dissociation constant of an inhibitor or competing ligand from its target. With `CCCOc1cc(NC(C)=O)nc(SC)n1`, the inhibition in test [3] turned out to be 7%. The same compound had a Ki on Adenosine receptor A2a [4] of 1120 nM.
At Adenosine receptor A2a [1], `CCCSc1nc(NC(=O)CC)cc(OC)n1` displayed an inhibition of 4%. The compound further displayed a Ki at Adenosine receptor A1 of 486 nM.
`CCCSc1nc(NC(C)=O)cc(OCc2cccc(Cl)c2)n1`: at Adenosine receptor A2a [1], the inhibition came to 41%. The same compound gave an inhibition constant Ki at Adenosine receptor A1 of 582 nM.
With `CCCSc1nc(NC(C)=O)cc(OC)n1`, the inhibition at Adenosine receptor A2a [1] is 10%; in test [3], 43%.
`CCCOc1cc(NC(C)=O)nc(SCCC)n1`: the inhibition at Adenosine receptor A2a [1] amounted to 30%. Moreover, the affinity on Adenosine receptor A1 corresponds to a Ki of 5470 nM.
With `CCCCSc1nc(NC(C)=O)cc(OCc2ccc(Cl)cc2)n1`, the inhibition on Adenosine receptor A2a [1] stood at 26%; in test [3] it was 0%.
As to `CCCOc1cc(NC(=O)CC)nc(SCCC)n1`, the Ki at Adenosine receptor A1 came out at 1460 nM; on Adenosine receptor A2a [4], 71 nM.
One may read the IC50 as the concentration that inhibits the measured activity by half. `CCCSc1nc(NC(C)=O)cc(OCc2ccc(OC)cc2)n1`: the inhibition at Adenosine receptor A2a [1] came out at 47%; in test [5], 0%. Besides, at Adenosine receptor A2b, the half-inhibitory concentration (IC50) was over 10000 nM. The compound also showed a Ki on Adenosine receptor A1 of 2440 nM.
With `CCCSc1nc(NC(C)=O)cc(OCc2ccc(Cl)cc2)n1`, the inhibition at Adenosine receptor A2a [1] was 43%; in test [5], 0%; in test [3], 17%. Moreover, at Adenosine receptor A2b, the 50% inhibitory concentration (IC50) is over 10000 nM.
Consider `CCCSc1nc(NC(C)=O)cc(OCCc2ccccc2)n1`, for which the inhibition stood at 27% on Adenosine receptor A2a [1] and 13% in test [5]. In addition, the concentration for half-maximal inhibition (IC50) at Adenosine receptor A2b is over 10000 nM. The compound further returned a Ki at Adenosine receptor A1 of 2080 nM.
With `CCCSc1nc(NC(C)=O)cc(OCc2ccccc2Cl)n1`, the inhibition constant Ki at Adenosine receptor A1 turned out to be 1840 nM; on Adenosine receptor A2a [4] it was 4150 nM.
On to `CCCOc1cc(NC(C)=O)nc(SCc2ccccc2)n1`, for which the inhibition at Adenosine receptor A2a [1] was determined as 23%; in test [3], 34%.
The like results for `CCCSc1nc(NC(C)=O)cc(OCc2ccc(Cl)cc2Cl)n1` were, in that order, 29% and 46%.
Compound `CCCSc1nc(NC(C)=O)cc(OCc2ccccc2)n1` yielded an inhibition on Adenosine receptor A2a [1] of 36%. The affinity at Adenosine receptor A1 corresponds to a Ki of 2440 nM.
With `CCSc1nc(NC(C)=O)cc(OCc2ccc(Cl)cc2)n1`, the inhibition at Adenosine receptor A2a [1] turned out to be 56%; in test [5], 10%. In addition, the IC50 on Adenosine receptor A2b is over 10000 nM. The compound further gave an inhibition constant (Ki) on Adenosine receptor A1 of 4480 nM.
In test [3], `CCCOc1cc(NC(=O)CC)nc(SC)n1` yielded an inhibition of 19%. In addition, on Adenosine receptor A2a [4], the affinity corresponds to a Ki of 398 nM.
Regarding `CCCSc1nc(NC(C)=O)cc(OCC2CCCCC2)n1`, the inhibition was 33% at Adenosine receptor A2a [1] and 43% in test [3].
In the case of `COc1cc(NC(C)=O)nc(SC)n1`, the figures for the inhibition (on Adenosine receptor A2a [1]; in test [2]; in test [3]) were 29%, 49% and 30%, respectively.
